The target in data set [1] is T1, Adenosine receptor A1 (Homo sapiens, UniProt P30542).
T1 sequence (P30542 whole entry): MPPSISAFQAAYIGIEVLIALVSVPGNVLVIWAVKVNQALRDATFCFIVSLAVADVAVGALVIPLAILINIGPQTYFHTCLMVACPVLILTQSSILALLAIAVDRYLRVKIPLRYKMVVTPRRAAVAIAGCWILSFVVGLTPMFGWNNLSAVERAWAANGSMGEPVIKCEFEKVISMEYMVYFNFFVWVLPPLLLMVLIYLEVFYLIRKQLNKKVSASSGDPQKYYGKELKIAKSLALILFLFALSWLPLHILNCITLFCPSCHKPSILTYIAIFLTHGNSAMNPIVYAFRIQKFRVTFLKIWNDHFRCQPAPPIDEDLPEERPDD
Description: Antagonist activity at adenosine A1 receptor by cAMP assay. The class given is functional. In short, it runs like this: (§1)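 cAMP functional assay run in antagonist mode at each receptor subtype, with IC50 values reported as means of three experiments.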
A general note: Changes in cAMP serve as a functional read-out for many G protein-coupled receptors.

For data set [2], the target named is Adenosine receptor A2a (Homo sapiens, UniProt P29274). In words: Antagonist activity at adenosine A2A receptor by cAMP assay. The format is functional. A digest of the protocol: as §1
Adenosine receptor A2a, sequence (P29274 whole entry): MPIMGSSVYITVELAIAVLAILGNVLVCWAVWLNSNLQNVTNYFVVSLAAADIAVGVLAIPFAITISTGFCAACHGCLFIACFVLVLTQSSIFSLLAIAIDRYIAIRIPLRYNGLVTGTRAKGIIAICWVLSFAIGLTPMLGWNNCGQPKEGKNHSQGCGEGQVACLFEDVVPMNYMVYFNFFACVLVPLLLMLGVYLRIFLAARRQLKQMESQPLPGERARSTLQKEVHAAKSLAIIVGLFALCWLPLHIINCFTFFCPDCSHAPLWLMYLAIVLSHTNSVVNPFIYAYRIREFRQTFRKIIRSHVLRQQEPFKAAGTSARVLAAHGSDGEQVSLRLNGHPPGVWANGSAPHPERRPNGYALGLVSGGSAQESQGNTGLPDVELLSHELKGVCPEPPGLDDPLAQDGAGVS
Data set [3] deals with T2, Adenosine receptor A2b (Homo sapiens, UniProt P29275).
T2 sequence (P29275 whole entry): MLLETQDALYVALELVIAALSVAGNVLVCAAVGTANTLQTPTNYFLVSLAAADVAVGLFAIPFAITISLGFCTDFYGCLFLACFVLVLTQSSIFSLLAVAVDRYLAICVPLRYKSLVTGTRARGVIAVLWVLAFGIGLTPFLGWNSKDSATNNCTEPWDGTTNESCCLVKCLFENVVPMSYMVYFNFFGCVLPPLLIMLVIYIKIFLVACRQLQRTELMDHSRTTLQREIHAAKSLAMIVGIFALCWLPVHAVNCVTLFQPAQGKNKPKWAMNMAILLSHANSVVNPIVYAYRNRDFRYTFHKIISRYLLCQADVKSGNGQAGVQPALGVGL
Description: Antagonist activity at adenosine A2B receptor by cAMP assay. The class given is functional. A digest of the protocol:
as §1

The target of data set [4] is T3, Adenosine receptor A3 (Homo sapiens, UniProt P0DMS8).
T3 sequence (P0DMS8 whole entry): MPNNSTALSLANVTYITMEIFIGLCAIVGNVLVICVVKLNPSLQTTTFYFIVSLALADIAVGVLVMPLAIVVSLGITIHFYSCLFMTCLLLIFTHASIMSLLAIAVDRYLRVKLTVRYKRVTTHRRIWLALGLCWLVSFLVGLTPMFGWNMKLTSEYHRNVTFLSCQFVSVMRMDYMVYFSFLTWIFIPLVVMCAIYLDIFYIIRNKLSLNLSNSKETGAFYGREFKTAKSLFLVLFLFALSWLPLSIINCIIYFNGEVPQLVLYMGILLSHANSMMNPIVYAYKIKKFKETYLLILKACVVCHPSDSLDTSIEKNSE
Description: Antagonist activity at adenosine A3 receptor by cAMP assay. The class given is functional. In short, it runs like this: as §1

A short description of data set [5]: Oral bioavailability in Wistar rat at 3 mg/kg. The format is ADME, organism-based. As to conditions: in vivo.
Data set [6] in a line: Half life in Wistar rat at 1 mg/kg, iv and 3 mg/kg, po. The format is ADME, organism-based. As to conditions: in vivo. In short, it runs like this:
(§2)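 Pharmacokinetics in Wistar rats, with intravenous dosing at 1 mg/kg in a vehicle of 1% DMSO and 99% plasma.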

Data set [7] can be described thus: Blood clearance in Wistar rat at 1 mg/kg, iv and 3 mg/kg, po. The format is ADME, organism-based. As to conditions: whole blood. A digest of the protocol: as §2
The subject of data set [8] is Rattus norvegicus. In words: Diuretic activity in Wistar rat assessed as urine volume at 0.3 mg/kg, iv administered after 7 days of acclimatization. Also noted: dose 0.3 mg/kg. The format is functional, organism-based. In short, it runs like this:
(§3)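 Wistar rats received compound intravenously in 1 ml/kg vehicle (40% PEG400, 60% Tris buffer), 6–8 animals per dose group, at doses between 0.1 and 3.0 mg/kg. Urine was collected at the cage bottom into collecting tubes, usually over 4 h. Volume was measured, and sodium and potassium were read by flame photometer.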

Data set [9] relates to Mus musculus. In words: Anticonvulsant activity in mouse assessed as inhibition of pentylenetetrazole-induced convulsion at 30 mg/kg, iv. The format is functional, organism-based. Also on record: dose 30 mg/kg.
In data set [10] the test system is Mus musculus. Description: Anticonvulsant activity in mouse assessed as inhibition of maximal electroshock-induced convulsion at 30 mg/kg, iv by MES test. The format is functional, organism-based. Also on record: dose 30 mg/kg. In general terms: In the maximal electroshock model the usual endpoint is tonic extension of the hind limbs.
Data set [11] can be described thus: Selectivity ratio of IC50 for adenosine A2B receptor to IC50 for adenosine A1 receptor.
Data set [12] concerns Rattus norvegicus. In words: Natriuretic activity in Wistar rat assessed as increase in natriuresis at 0.1 mg/kg, iv administered after 7 days of acclimatization. The class given is functional, organism-based. Also noted: dose 0.1 mg/kg. A digest of the protocol: as §3

Molecules are shown by their SMILES. Active and inactive are the calls of the source.

Usually IC50 stands for the concentration needed to halve the response being measured. Lower therefore signals higher potency. For the molecule `Cc1ccccc1-n1nc(C)c(-c2ccc3nccnc3c2)c1Nc1ccc(Cl)cc1C(=O)O`, the IC50 in data set [1] was 16 nM; in data set [2], more than 50000 nM; in data set [3] it was more than 50000 nM.

For the molecule `Cc1ccccc1-n1ncc(-c2ccc3nccnc3c2)c1Nc1ccccc1C(=O)O`, the IC50 in data set [1] is 277 nM; in data set [2], more than 50000 nM; in data set [3], more than 50000 nM.

One may read the bioavailability as dose-corrected exposure relative to a reference, in per cent. Higher therefore signals good availability. A word on the half-life: it is the time needed for the level to fall by half in the phase considered. The low end stands for fast loss, the high end for slow loss. Turning to `COc1ccc(Nc2c(-c3ccc4nccnc4c3)c(C)nn2-c2ccccc2C)c(C(=O)O)c1`, the IC50 in data set [1] is 3.2 nM; in data set [2] it was more than 50000 nM; in data set [4] it was 13000 nM; in [3] it was more than 50000 nM. Besides, the bioavailability in data set [5] came to 20%. For the same molecule, the half-life in data set [6] was 0.4 h. The clearance in data set [7] was 43.7 mL/min/kg.

Turning to `COc1ccc(Nc2c(-c3ccc4nccnc4c3)c(C)nn2-c2ccccc2)c(C(=O)O)c1`, the IC50 in [1] amounted to 2.8 nM; in data set [2] it was 5500 nM; in data set [3] it was 1100 nM.

`Cc1ccc(Nc2c(-c3ccc4nccnc4c3)c(C)nn2-c2ccccc2C)c(C(=O)O)c1`: the results for the 50% inhibitory concentration (IC50) in data set [1], in [2] and in [3] were 5.1 nM, more than 50000 nM and more than 50000 nM, respectively.

In turn, `COc1ccc(Nc2c(-c3ccc(OC)c(OC)c3)c(C)nn2-c2ccccc2C)c(C(=O)O)c1` registered an IC50 in data set [1] of 233 nM.

With `Cc1ccccc1-n1nc(C)c(-c2cc(F)c3nccnc3c2)c1Nc1ccccc1C(=O)O`, the outcome in data set [8] and in data set [12] was Active. In addition, the outcome in data set [9] and in [10] was inactive. Moreover, the 50% inhibitory concentration (IC50) in data set [2] was more than 50000 nM; in [4], more than 10000 nM; in [3], more than 50000 nM. Further, in data set [5], the bioavailability came to 97%. Besides, in data set [11], the Ratio IC50 was more than 83000. The same molecule had a half-life in [6] of 1.8 h. In [7], this molecule had a clearance of 9.5 mL/min/kg.

With `Cc1ccccc1-n1nc(C(F)(F)F)c(-c2ccc3nccnc3c2)c1Nc1ccccc1C(=O)O`, the IC50 is 9 nM in [1], more than 50000 nM in data set [2] and 19000 nM in [3].

Turning to `CCc1ccccc1-n1nc(C)c(-c2ccc3nccnc3c2)c1Nc1ccc(OC)cc1C(=O)O`, the IC50 was 6.4 nM in data set [1], more than 50000 nM in [2] and more than 50000 nM in data set [3].

As to `COc1ccc(Nc2c(-c3ccc(C)c(C)c3)c(C)nn2-c2ccccc2C)c(C(=O)O)c1`, the IC50 in [1] turned out to be 568 nM.

Turning to `COc1ccc(Nc2c(-c3ccc(F)c(F)c3)c(C)nn2-c2ccccc2C)c(C(=O)O)c1`, the midpoint of inhibition in data set [1], the IC50, lay at 294 nM.

For `COc1ccc(Nc2c(-c3ccc4nccnc4c3)c(C)nn2C2CCCCC2)c(C(=O)O)c1`, the IC50 was 435 nM in data set [1], more than 50000 nM in data set [2] and more than 50000 nM in data set [3].

Turning to `COc1ccc(-c2c(C)nn(-c3ccccc3C)c2Nc2ccc(OC)cc2C(=O)O)cc1`, in data set [1], inhibition was half-maximal at 306 nM (IC50).

As for `Cc1ccccc1-n1nc(C)c(-c2ccc3nccnc3c2)c1Nc1ccccc1C(=O)O`, the IC50 is 8 nM in data set [1], more than 50000 nM in data set [2] and more than 50000 nM in data set [3].

`COc1ccc(Nc2c(-c3ccc4c(c3)OCCO4)c(C)nn2-c2ccccc2C)c(C(=O)O)c1` came in with an IC50 in data set [1] of 27 nM.

`COc1ccc(Nc2c(-c3ccc(C)cc3)c(C)nn2-c2ccccc2C)c(C(=O)O)c1` registered an IC50 in [1] of 3.16 nM.

Turning to `COc1ccc(Nc2c(-c3ccc(F)cc3)c(C)nn2-c2ccccc2C)c(C(=O)O)c1`, half-maximal inhibition in data set [1] (IC50) required 1.39 nM.

As to `CCc1nn(-c2ccccc2C)c(Nc2ccccc2C(=O)O)c1-c1ccc2nccnc2c1`, the half-maximal inhibitory concentration (IC50) in data set [1] was 13 nM; in data set [2], more than 50000 nM; in data set [3], more than 50000 nM.

The molecule `COc1ccc(Nc2c(-c3ccc(C(C)=O)cc3)c(C)nn2-c2ccccc2C)c(C(=O)O)c1` displayed a half-maximal inhibitory concentration (IC50) in data set [1] of 40 nM. The bioavailability in [5] was found to be 20%. The same molecule gave a half-life in data set [6] of 1.5 h. For the same molecule, the clearance in data set [7] is 66.7 mL/min/kg.

In the case of `COc1ccc(Nc2c(-c3ccc4c(c3)OCO4)c(C)nn2-c2ccccc2C)c(C(=O)O)c1`, the IC50 in data set [1] was 231 nM.

For the molecule `COc1ccc(Nc2c(-c3ccc4nccnc4c3)c(C)nn2-c2ccccc2Cl)c(C(=O)O)c1`, the IC50 was 7.3 nM in [1], more than 50000 nM in [2] and more than 50000 nM in data set [3].
